Measurements: ChEMBL document CHEMBL1255192, “3-alkylthio-1,2,4-triazine dimers with potent antimalarial activity” (Bioorg Med Chem Lett, 2010)
Values after ≈ are worked out from the molar mass of the structure shown.

How the values were obtained:
HEK293 = assay: Cytotoxicity against HEK293 cells; format: cell-based; settings: Homo sapiens
In short: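 HEK 293 cell toxicity assay, with puromycin as the control. Read-out is EC50.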

[1] = Solubility of the compound at pH 2; format: physicochemical; settings: buffer
[2] = Solubility of the compound at pH 6.5; format: physicochemical; settings: buffer
[3] = Distribution coefficient log D of the compound at pH 7.4; format: physicochemical; settings: octanol/water
In short: (§1)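 Log D at each pH was estimated by a chromatographic method.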

[4] = Distribution coefficient log D of the compound at pH 3; format: physicochemical; settings: octanol/water; in short: as §1
Plasmodium falciparum [5] = assay: Antimalarial activity against Plasmodium falciparum Dd2 infected in human erythrocyte; format: functional, organism-based
In short: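 Chloroquine-resistant P. falciparum Dd2 grown at the erythrocytic stage, with chloroquine as the control. EC50 was determined.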

Plasmodium falciparum [6] = assay: Antimalarial activity against Plasmodium falciparum 3D7 infected in human erythrocyte; format: functional, organism-based
In short: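 Asexual erythrocytic-stage culture of the P. falciparum 3D7 strain, with chloroquine as the reference control. Read-out is EC50.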

L6 = assay: Cytotoxicity against rat L6 cells; format: cell-based
[7] = Intrinsic clearance in human liver microsomes; format: ADME, Microsome
In short: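 Compound was incubated with human liver microsomes. Parent loss and metabolites were followed by LCMS. Concentration versus time was fitted to exponential decay to get the first-order depletion rate constant, which gave in vitro CLint and a predicted hepatic extraction ratio.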

| EC50 (Plasmodium falciparum [6]) [µM] | SMILES | EC50 (HEK293) [µM] | further results |
| --- | --- | --- | --- |
|  | CCCSc1nncc(-c2cnnc(SCCC)n2)n1 | > 115 |  |
|  | CSc1nncc(-c2cnnc(SC)n2)n1 | 68 | solubility [1]: 15.3 µM (≈ 3.86 µg/mL); solubility [2]: 14.5 µM (≈ 3.66 µg/mL); logD [3]: 2.4; logD [4]: 2.4 |
| 0.47 | CN(C)CCSc1nncc(-c2cnnc(SCCN(C)C)n2)n1 | 25 | EC50 (Plasmodium falciparum [5]): 0.62 µM |
| 0.44 | CCN(CC)CCSc1nncc(-c2cnnc(SCCN(CC)CC)n2)n1 | 16 | EC50 (Plasmodium falciparum [5]): 0.79 µM |
|  | COc1nncc(-c2cnnc(OC)n2)n1 | 36 |  |
|  | CCSc1nncc(-c2cnnc(SCC)n2)n1 | 84 |  |
|  | COc1nncc(-c2cnnc(SC)n2)n1 | 18 | EC50 (L6): 33 µM |
| 0.023 | CCN(CC)CCSc1nncc(-c2cnnc(SC)n2)n1 | 9 | EC50 (Plasmodium falciparum [5]): 0.012 µM |
|  | CSc1nncc(-c2cnnc(OCCN(C)C)n2)n1 | 24 |  |
| 1.6 | CCc1nncc(-c2cnnc(CC)n2)n1 |  | microsomal CLint [7]: 11.7 µL/min/mg; solubility [1]: 426 µM (≈ 92.1 µg/mL); solubility [2]: 311 µM (≈ 67.3 µg/mL); logD [3]: 1.6; logD [4]: 1.6 |
|  | CCCCSc1nncc(-c2cnnc(SCCCC)n2)n1 | > 115 |  |
